In the library only some 2.2% were active in any assay of this set; here they are far more common.
rCAG binder: molecules binding r(CAG) RNA repeats. inhibition, % at 3 µM. actives 1.3% (n = 370,000). r(CAG) RNA repeat, TO-PRO-1 dye displacement fluorescence. AID 651821;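 active = inhibition above the plate cutoff, the mean of all test compounds on that plate plus 3 SD, cut at about 35% in these data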;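 note: higher means more dye released from RNA so lower well fluorescence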
ASAP1 inh: blocks human ASAP1-stimulated Arf1 GTP hydrolysis; Q9ULH1; GDP FP detection; inhibition, % at 16.5 µM; actives 0.19% (n = 360,000); AID 624377; in the data active = inhibition above about 25%
Target sequence (Q9ULH1 325-724 limits assumed): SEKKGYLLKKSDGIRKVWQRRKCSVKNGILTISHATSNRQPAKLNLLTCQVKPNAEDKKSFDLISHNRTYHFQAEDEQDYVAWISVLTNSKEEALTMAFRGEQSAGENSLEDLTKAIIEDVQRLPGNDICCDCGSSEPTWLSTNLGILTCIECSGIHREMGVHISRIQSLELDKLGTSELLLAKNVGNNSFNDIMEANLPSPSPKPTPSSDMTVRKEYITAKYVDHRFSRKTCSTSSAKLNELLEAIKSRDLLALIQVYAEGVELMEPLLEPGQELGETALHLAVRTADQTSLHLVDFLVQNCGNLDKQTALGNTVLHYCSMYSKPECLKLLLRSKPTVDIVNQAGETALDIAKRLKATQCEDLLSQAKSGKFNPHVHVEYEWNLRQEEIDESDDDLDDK
ARFGAP1 inh: rat ARFGAP1 inhibition; inhibition, % at 16.5 µM; Q62848; AID 651572; actives 0.26% (n = 360,000); Arfgap1-stimulated ARF1 GTP hydrolysis, GDP FP detection;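 active = inhibition above a per-plate limit, mean inhibition of low control wells plus 3 SD, cut at about 25% in these data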
Target sequence (Q62848 1-136 limits assumed): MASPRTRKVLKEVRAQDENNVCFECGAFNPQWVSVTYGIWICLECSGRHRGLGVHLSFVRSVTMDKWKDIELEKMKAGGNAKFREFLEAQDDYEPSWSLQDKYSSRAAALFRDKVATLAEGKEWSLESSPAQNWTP
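System: truncated rat Arfgap1 GAP domain / Benchmarks: high control wells lacking Arfgap1, low control full reaction with DMSO / Times: compound-enzyme preincubation 20 min, reaction 120 min, detection 60 min, 25 °C / Repeats: one replicate per compound / Also added: human ARF1(Δ1-17)-GTP substrate / Measured by: Tracer-displacement fluorescence polarization with EDTA stop, 620/688 nm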
NadD inh: blocks S. aureus nicotinate mononucleotide adenylyltransferase. purified NadD enzyme, colorimetric absorbance read-out. inhibition, % at 20 µM. actives 0.78% (n = 360,000). AID 602399; in the data active = inhibition above about 26%
rCAG bind conf: r(CAG) RNA repeat binding, confirmation; shares compounds with rCAG binder; TO-PRO-1 dye displacement fluorescence; inhibition, % at 3 µM; actives 70% (n = 4,300); AID 652065;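 active = inhibition above a per-plate cutoff, the mean inhibition of sample wells plus 3 SD, cut at about 35% in these data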;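 note: loss of TO-PRO-1 fluorescence as compound displaces dye from 1x1 AA loop RNA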
DNA CAG counter: counter-screen for rCAG RNA binders: DNA CAG dye complex inhibitors; shares compounds with rCAG binder; d(CAG) DNA oligo TO-PRO-1 dye displacement, fluorescence; inhibition, % at 3 µM; actives 94% (n = 4,300); AID 652068;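 active = inhibition above its plate's cutoff, the mean test-well inhibition plus 3 SD, cut at about 4.8% in these data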;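 note: hits displace the dye from DNA and so lower well fluorescence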
dCAG dye DR: disrupts DNA CAG TO-PRO-1 complex in dose response; shares compounds with rCAG binder; DNA CAG/GTC duplex TO-PRO-1 dye displacement fluorescence; IC50, µM; actives 20% (n = 250); AID 686960; in the data active = IC50 below about 10 µM
Hits are given with their value.

COc1ccc(C2CC(=O)C(c3ccc4ccccc4c3)=CN2Cc2ccccc2)cc1 (stereo not drawn) was read as rCAG binder inactive, ASAP1 inh inactive and ARFGAP1 inh inactive.
For CCOC(=O)N1CCN(S(=O)(=O)c2ccc(C(=O)NNc3nc4c(C)cc(C)cc4s3)cc2)CC1 the results were rCAG binder 68.9, ASAP1 inh inactive, ARFGAP1 inh inactive, NadD inh inactive, rCAG bind conf 64.3 and DNA CAG counter 24.6.
For CCOc1ccc(N2C(=O)CC(Sc3nc(-c4cccs4)cc(C(F)(F)F)c3C#N)C2=O)cc1 (stereo not drawn) the results were rCAG binder 53.7, ASAP1 inh inactive, ARFGAP1 inh inactive, NadD inh inactive, rCAG bind conf inactive and DNA CAG counter 12.9.
For COc1ccc(C=Nn2c(-c3ccccc3F)n[nH]c2=S)cc1OCc1ccccc1 the results were rCAG binder 50, rCAG bind conf 42 and DNA CAG counter 10.
Screening CN(C)CCNC(=O)c1cccc(-c2cnc3c(NC=O)cc(-c4ccccc4F)cn23)c1 returned rCAG binder inactive, ASAP1 inh inactive, ARFGAP1 inh inactive and NadD inh inactive.
`O=C(Nc1ccc(Br)cc1)C1CCCN(C2=NS(=O)(=O)c3ccccc32)C1` (stereo not drawn) gave rCAG binder inactive, ASAP1 inh inactive, ARFGAP1 inh inactive and NadD inh inactive.
`C[C@H]1COc2cc(NCCO)ccc2S(=O)(=O)N1` gave rCAG binder inactive, ASAP1 inh inactive and ARFGAP1 inh inactive.
For COc1ccc(Cl)cc1NC(=O)CSc1nc(NS(=O)(=O)c2ccccc2)cc(=O)[nH]1 the results were rCAG binder inactive, ASAP1 inh inactive, ARFGAP1 inh inactive and NadD inh inactive.
CC(C)c1cc(C(=O)NNC(=S)NCc2ccco2)c(O)c(C(C)C)c1 was read as rCAG binder 65, ASAP1 inh inactive, ARFGAP1 inh inactive, NadD inh inactive, rCAG bind conf 58 and DNA CAG counter 24.
For COc1ccccc1Nc1nc(-c2sc(NC(=O)c3ccccc3)nc2C)cs1 the results were rCAG binder inactive, ASAP1 inh inactive, ARFGAP1 inh inactive and NadD inh inactive.
Screening O=C1/C(=C/C=C/c2ccco2)SC(=S)N1NS(=O)(=O)c1ccccc1 returned rCAG binder 89, ASAP1 inh inactive, ARFGAP1 inh inactive, NadD inh inactive, rCAG bind conf 87 and DNA CAG counter 61.
CCOC(=O)[C@@]12CCCC3=C1N(CCC3)C(=O)[C@H]2CC(=O)N1CCN(C(=O)c2ccco2)CC1 was read as rCAG binder inactive.
`N#CC(/C(=N/S(=O)(=O)c1cccs1)c1ccccc1)c1nc2ccccc2[nH]1` (stereo not drawn) gave rCAG binder 42, ASAP1 inh inactive, ARFGAP1 inh inactive, NadD inh inactive, rCAG bind conf inactive and DNA CAG counter inactive.
`O=C1NC(=Nc2ccccc2Cl)S/C1=C\c1cc([N+](=O)[O-])ccc1O` gave rCAG binder 82, ASAP1 inh inactive, ARFGAP1 inh inactive, NadD inh inactive, rCAG bind conf 69 and DNA CAG counter 27.
`CC(CCN1CCC(C(O)(c2ccccc2)c2ccccc2)CC1)Oc1cc(F)cc(F)c1` (stereo not drawn) gave rCAG binder inactive.
Screening OC(c1cccc(Cl)c1)c1nc(-c2cccc3cccnc23)cs1 (stereo not drawn) returned rCAG binder inactive, ASAP1 inh inactive, ARFGAP1 inh inactive and NadD inh inactive.
CC(C)CNc1cc(Cl)c(S(=O)(=O)NCC(C)C)cc1C(=O)O was read as rCAG binder 37.4, ASAP1 inh inactive, ARFGAP1 inh inactive, NadD inh inactive, rCAG bind conf inactive and DNA CAG counter inactive.
For COc1cccc([C@@H]2CC=C(C(=O)O)[C@H](c3ccc(Br)cc3)N2S(=O)(=O)c2ccc(C)cc2)c1 the results were rCAG binder inactive, ASAP1 inh inactive, ARFGAP1 inh inactive and NadD inh inactive.
C=CCN1C(=O)[C@@H](CC(=O)NCc2cccc(C(F)(F)F)c2)[C@]2(C(=O)OC)CCCCC=C12 was read as rCAG binder inactive.
For CC(C)CNC(=O)CC1Oc2ccccc2NC1=O (stereo not drawn) the results were rCAG binder inactive.
Screening Oc1ccc2ccccc2c1C=Nn1c(-c2n[nH]c3c2CCC3)n[nH]c1=S returned rCAG binder 72, rCAG bind conf 60 and DNA CAG counter 22.
CC(C)c1ccc(NC(=O)Cc2c(C(=O)O)n(C)c3ccccc23)cc1 was read as rCAG binder 51, ASAP1 inh inactive, ARFGAP1 inh inactive, NadD inh inactive, rCAG bind conf inactive and DNA CAG counter 5.8.
Screening COc1cc(C(c2c(C(=O)O)[nH]c3ccccc23)c2c(C(=O)O)[nH]c3ccccc23)ccc1OCc1ccccc1 returned rCAG binder 94, ASAP1 inh inactive, ARFGAP1 inh inactive, NadD inh inactive, rCAG bind conf 90 and DNA CAG counter 68.
Screening CN(C)CCCNC(=O)C[C@@H]1CC[C@@H]2[C@H](COc3ccc(NC(=O)c4cccc(F)c4)cc3C(=O)N2C)O1 returned rCAG binder inactive.
`CCCCC(=O)Nc1ccc(C)c(S(=O)(=O)N2CCCCCC2)c1` gave rCAG binder inactive, ASAP1 inh inactive, ARFGAP1 inh inactive and NadD inh inactive.
For NC(COCc1ccccc1)c1csc(NC(=O)Nc2cccc(C(F)(F)F)c2)n1 (stereo not drawn) the results were rCAG binder 43, ASAP1 inh inactive, ARFGAP1 inh inactive, NadD inh inactive, rCAG bind conf inactive and DNA CAG counter 5.1.
Screening COc1ccc(C(=O)c2ccc(Cl)cc2)c2ccccc12 returned rCAG binder inactive, ASAP1 inh inactive, ARFGAP1 inh inactive and NadD inh inactive.
Screening COc1cc(Cl)c(C)cc1NC(=O)CN(C)C1CCS(=O)(=O)C1 (stereo not drawn) returned rCAG binder inactive, ASAP1 inh inactive, ARFGAP1 inh inactive and NadD inh inactive.
`COC(=O)c1[nH]c2ccc(C)cc2c1NC(=O)CN1CCN(c2ccccc2)CC1` gave rCAG binder inactive, ASAP1 inh inactive, ARFGAP1 inh inactive and NadD inh inactive.
`C/C(=N/Nc1ccc(C(=O)O)cc1)c1ccc2c(c1)Nc1ccccc1S2` gave rCAG binder 45, ASAP1 inh inactive, ARFGAP1 inh inactive, NadD inh inactive, rCAG bind conf 81 and DNA CAG counter 41.
`COC(=O)CNC(=O)C1Nc2ccc(OC(F)(F)F)cc2C2C=CCC12` (stereo not drawn) gave rCAG binder 39, ASAP1 inh inactive, ARFGAP1 inh inactive, NadD inh inactive, rCAG bind conf inactive and DNA CAG counter inactive.

Screening data deposited in PubChem BioAssay by several laboratories.
